From PubChem BioAssay
Shown is part of a subset that was picked to be rich in hits.
L major viab: inhibitors of Leishmania major promastigote growth; Leishmania major promastigotes, resazurin fluorescence viability; inhibition, % at 10 µM; hit rate 9% among 200,000; AID 1063; in the data active means inhibition above about 50%;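 further: promastigotes grown with compound for 44 hours at 28 °C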
HSF-1 act: increases HSF-1 driven luciferase reporter signal; hit rate 1.7% among 300,000; activation, % at 9 µM; NIH3T3-HGL HSF-1 luciferase reporter, MG132, 8 h; 100% = twice DMSO control signal;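 active means mean replicate activation of at least 50% with a set share of replicates each reaching 50%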;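 further: 0% = median of the neutral control wells and 100% = twice that signal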
Hsp70 activator: Hsp70 transcriptional activation, primary screen. HeLa Hsp70 promoter luciferase reporter, luminescence; scaled: vehicle 0, proteasome-inhibitor control 100%. hit rate 0.04% among 200,000. activation, % at 10 µM;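 active means activation above the mean across all tested compounds plus 3 SD, cutoff set per campaign, cut at about 5.5% in these data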;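 further: 100% = MG132 at 30 µM as the positive control and 0% = DMSO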
T cruzi inh: blocks replication of Trypanosoma cruzi; T. cruzi beta-gal in NIH3T3, luminescence, 90 h; inhibition, % (no concentration beside the values); hit rate 1.4% among 300,000; AID 1885;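 active means mean inhibition across valid replicates above about 55%, limit read from the data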;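 further: signal also drops with host cell toxicity which is not excluded here; 0% = plate median of DMSO wells and 100% = zero luminescence signal; higher percent means less beta-gal luminescence so fewer parasites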
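System – NIH/3T3 host cells with β-galactosidase reporter T. cruzi · Doses – single 50 nL compound addition per well in DMSO · Reagent – 5000 T. cruzi trypomastigotes/well · Medium – Low-serum DMEM with 2% FBS · Timing – ≥90 h infection period, 3 h prior cell attachment · Evaluation – parasite load inhibition, % · Technique – GalScreen luminescence, 60 min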
HSF1 inhib: HSF1 inhibition; NIH3T3-HGL HSE-luciferase, MG132-induced, luminescence 8 h; active compounds read low; activity change, negative = inhibition, % at 7.5 µM (by protocol); hit rate 0.77% among 300,000; AID 2098;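 active means more than half of replicate wells show activity change below -50%, luminescence cut by over half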;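 further: luciferase reports HSF-1 transcriptional activity via heat shock element; 0% = median of DMSO wells and -100% = zero luminescence signal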
Active calls of the source: *; ? = inconclusive; . = not tested or not shown.

SMILES | L major viab | HSF-1 act | Hsp70 activator | T cruzi inh | HSF1 inhib
CC1(C)Cc2c(sc(NC(=O)C(=O)N3CCCCC3)c2C(=O)O)CO1 | . | 7.4 | . | -14.3 | -5.7
CC(C)C(=O)Nc1ccc(C(=O)c2ccccc2)cc1 | 99.0* | -37.2 | 0.1 | 1.3 | -18.7
CC(=O)CSc1nc2ccc(Nc3nc(N4CCOCC4)nc(N4CCOCC4)n3)cc2s1 | 64.4* | -1.9 | -0.3 | 51.6 | -7.0
CCCOc1ccc(S(=O)(=O)NCCCN2CCOCC2)c2ccccc12 | 27.8 | . | 0.1 | . | .
O=[N+]([O-])c1ccc(COc2ccc(-c3[nH]ncc3-c3ccc(Cl)cc3)c(O)c2)cc1 | 73.3* | 39.4 | -0.2 | 38.0 | 2.9
Cc1[nH]c(-c2ccc3c(c2)OCO3)nc1C(=O)O | -5.9 | 3.5 | -0.2 | -2.5 | -1.3
Cc1ccc(-n2nnnc2Sc2ccc(S(=O)(=O)NCCN(C)C)cc2[N+](=O)[O-])cc1 | 100.0* | -2.3 | 0.0 | 38.1 | -8.9
O=C(Nc1cccc(S(=O)(=O)N2CCOCC2)c1)c1cn(-c2ccccc2)nc1-c1ccccc1 | 43.6 | 14.8 | 0.1 | 9.1 | 4.9
NC(=O)NCC(c1ccccc1)C1CCCCC1 (centres undefined) | . | -3.6 | . | -3.8 | 3.2
COc1ccccc1C(=O)NC1CC(C)(C)NC(C)(C)C1 | . | -3.6 | . | 0.0 | -0.5
O=[N+]([O-])c1nn(-c2ccc3c(c2)OCCO3)n(O)c1=NCc1ccccc1Cl | 81.7* | 35.6 | 0.3 | 40.0 | 22.5
CCOc1ccc2c(c1)C(=NNC(=O)c1ccncc1)c1cc(OCC)ccc1-2 | 99.6* | 30.1 | -0.3 | 59.7* | 5.6
COc1ccc(CCNC(=O)CSc2nnc(-c3ccco3)c(-c3ccco3)n2)cc1OC | . | -17.1 | . | 6.1 | -9.6
CCc1nc(CNC(=O)C2CCC(=O)N(Cc3cccc(OC)c3)C2)no1 (centres undefined) | . | 1.2 | . | -3.2 | 1.9
O=C(c1ccccc1NS(=O)(=O)c1ccc(F)cc1)N1CCc2ccccc21 | -7.8 | 33.5 | -0.1 | -11.4 | -2.8
Cc1cccc(NC2(C(F)(F)F)N=C(c3ccccc3)NC2=O)n1 (centres undefined) | -4.2 | -64.4 | 0.2 | -6.9 | -57.0*
CC(C)c1ccc(OCCCN2CCCC2)cc1 | . | -58.2 | . | 14.0 | ?
CN(c1ccc(OCC(=O)Nc2nc(-c3ccccc3)cs2)cc1)S(=O)(=O)c1ccc(F)cc1 | 97.2* | -5.5 | 0.1 | 55.0* | -5.1
COC(=O)c1c(NC(=O)CSc2nc3ccccc3c(=O)n2-c2ccccc2)sc(C)c1C | 99.4* | 15.3 | -0.1 | 12.2 | -1.9
Cc1cccc(Nc2ccncc2S(N)(=O)=O)c1 | . | -3.2 | . | -6.0 | -4.3
COCCOCCn1c(CCCO)nc2ccccc21 | -4.0 | 2.1 | 0.2 | -3.2 | -6.0
C(=N\Nc1nn[nH]n1)/c1ccccc1 | 6.2 | -11.0 | -0.2 | -18.4 | -8.3
O=C1CC(c2ccsc2)Sc2ccccc2N1 (centres undefined) | . | -0.4 | . | -13.1 | 0.5
Cc1ccsc1/C=N/NC(=O)c1cccnc1 | . | 7.6 | . | -14.4 | 0.0
COc1ccc(S(=O)(=O)NCC2CCCN(C(=O)c3ccccc3)C2)cc1 (centres undefined) | -2.8 | -1.2 | -0.3 | -13.8 | 3.3
CC(=O)Nc1ccc(NC(=S)NC(=O)c2ccc([N+](=O)[O-])cc2)cc1 | 62.7* | 1.2 | -0.5 | 9.0 | -3.9
Cc1[nH]n(CCC#N)c(=O)c1CC(=O)N1CCN(c2ccccc2)CC1 | -0.6 | -65.3 | -0.2 | 0.6 | -53.7*
C=C1C(=O)[C@@]23[C@H](O)C[C@@H]4C(C)(C)CC[C@H](O)[C@@]4(C)[C@@H]2CC[C@@H]1[C@H]3O | 100.4* | -6.6 | -0.3 | 40.4 | -7.1
Cc1ccc2cc(C3C(C#N)=C(N)Oc4c3ccc3cccnc43)c(=O)[nH]c2c1 (centres undefined) | 90.5* | 10.0 | 0.1 | -7.7 | 1.5
